For 6 compounds, inhibition and Activity results are on record in ChEMBL document CHEMBL1148719, “Fine-tuning the amphiphilicity: a crucial parameter in the design of potent alpha-phenyl-N-tert-butylnitrone analogues” (J Med Chem, 2007).

SMILES strings stand for the structures.

Data set [1] in a line: Cytoprotection in rat mixed cortical cells cultures assessed as inhibition of peroxynitrite-induced cell death at 10 uM after 24 hrs. It counts as functional. The procedure, abridged: (§1)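 Mixed cortical cultures were treated for 24 h with oxidotoxin (hydrogen peroxide, peroxynitrite or doxorubicin, 200 µM), with antioxidant added at 10 µM. The value is the percentage inhibition of Trypan blue absorbance, read as enhanced cell survival. Data are mean ± SEM (N = 10). Comparison was against vehicle control by ANOVA with Bonferroni t-test.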

The species named for data set [2] is Rattus norvegicus. Nature of the data set: Inhibition of hydrogen peroxide-induced inactivation of mitochondrial NADH:ubiquinone oxidoreductase iron sulfur cluster N2 at 10 uM. The procedure, abridged: (§2)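 Rat brain submitochondrial particles were incubated for 30 min with hydrogen peroxide, peroxynitrite or doxorubicin, with or without nitrone at 10 µM. Complex I iron sulfur cluster N2 activity was measured as ferricyanide reduction. The value is the percentage inhibition of oxidative inactivation. Data are mean ± SEM (N = 10). Controls were vehicle-treated particles exposed to oxidotoxin alone; statistics were ANOVA with Bonferroni t-test.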

The test system of data set [3] is Rotifers. Nature of the data set: Cytoprotection against doxorubicin-induced toxicity in rotifer assessed as viability at 10 uM. The data set is classed as functional, Rotifera. The procedure, abridged:
(§3)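 Whole rotifers were exposed for 24 h to oxidotoxin (hydrogen peroxide or doxorubicin, 200 µM), with nitrone antioxidant added at 10 µM. Read-out was the percentage of viable organisms. Data are mean ± SEM (N = 10). Comparison was against vehicle control by ANOVA followed by Bonferroni t-test.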

For data set [4], the species on record is Rattus norvegicus. Put plainly: Inhibition of doxorubicin-induced inactivation of mitochondrial NADH:ubiquinone oxidoreductase iron sulfur cluster N2 at 10 uM. The procedure, abridged: as §2
A short description of data set [5]: Cytoprotection in rat mixed cortical cells cultures assessed as inhibition of doxorubicin-induced cell death at 10 uM after 24 hrs. The data set is classed as functional. The procedure, abridged:
as §1

Data set [6] concerns Rotifers. Put plainly: Cytoprotection against hydrogen peroxide-induced toxicity in rotifer assessed as viability at 10 uM. The data set is classed as functional, Rotifera. The procedure, abridged: as §3
The species entered for data set [7] is Rattus norvegicus. Put plainly: Inhibition of peroxynitrite-induced inactivation of mitochondrial NADH:ubiquinone oxidoreductase iron sulfur cluster N2 at 10 uM. The gist of the method:
as §2

The nature of data set [8]: Cytoprotection in rat mixed cortical cells cultures assessed as inhibition of hydrogen peroxide-induced cell death at 10 uM after 24 hrs. It counts as functional. The procedure, abridged: as §1
Data set [9] can be described thus: Toxicity against rat mixed cortical cells cultures at 10 uM. It counts as cell-based.

As for `CCCCCCCC(=O)NCC(C)(C)/[N+]([O-])=C/c1ccc(CNC(=O)[C@H](O)[C@H](O)[C@H](O[C@@H]2O[C@H](CO)[C@H](O)[C@H](O)[C@H]2O)[C@@H](O)CO)cc1`, the inhibition at 10 µM is 61% in data set [1], 82% in data set [5] and 81% in data set [8]. For the same compound, the results for the inhibition in the data set filed under Rattus norvegicus [2], in the data set listed under Rattus norvegicus [4] and in the data set filed under Rattus norvegicus [7] were 78.3%, 90.7% and 72.5%, respectively. Moreover, the Activity in the data set on Rotifers [3] was 85.8%; in the data set with Rotifers [6], 83%.
`CCCCCCCC(=O)NCC(C)(C)/[N+]([O-])=C/c1ccccc1OCC`: in data set [9], the Activity result was “Toxic”.
Turning to `CCCCCCCC(=O)NCC(C)(C)/[N+]([O-])=C/c1ccc(C(=O)NCC(=O)NC(CO)(CO)CO)cc1`, the inhibition at 10 µM in data set [1] turned out to be 30.5%; in data set [5], 74.3%; in data set [8], 33.8%. In addition, the inhibition in the data set listed under Rattus norvegicus [2] is 59.2%; in the data set filed under Rattus norvegicus [4] it was 83.5%; in the data set listed under Rattus norvegicus [7], 40.5%. The figures for the Activity in the data set on Rotifers [3] and in the data set on Rotifers [6] were 54.3% and 24.1%, respectively.
Take `CC(C)(C)/[N+]([O-])=C\c1ccc(CNC(=O)[C@@H](O)[C@H](O)[C@H](O[C@@H]2O[C@H](CO)[C@H](O)[C@H](O)[C@H]2O)C(O)CO)cc1` (stereo partly specified): the values for the inhibition at 10 µM in data set [1], in [5] and in [8] were 17.3%, 18.5% and 18.3%, respectively. Moreover, the figures for the inhibition in the data set filed under Rattus norvegicus [2], in the data set listed under Rattus norvegicus [4] and in the data set listed under Rattus norvegicus [7] were 25.1%, 13.5% and 17.3%, respectively. The results for the Activity in the data set on Rotifers [3] and in the data set with Rotifers [6] were 18.2% and 18.6%, respectively.
For the compound `CC(C)(CNC(=O)CCC(F)(F)C(F)(F)C(F)(F)C(F)(F)C(F)(F)C(F)(F)F)/[N+]([O-])=C/c1ccc(CNC(=O)[C@H](O)[C@H](O)[C@H](O[C@@H]2O[C@H](CO)[C@H](O)[C@H](O)[C@H]2O)[C@@H](O)CO)cc1`, the inhibition at 10 µM came out at 40.1% in data set [1], 34.9% in [5] and 63.4% in [8]. Besides, the inhibition amounted to 51.9% in the data set listed under Rattus norvegicus [2], 57.3% in the data set filed under Rattus norvegicus [4] and 39.3% in the data set listed under Rattus norvegicus [7]. For the same compound, the results for the Activity with Rotifers [3] and with Rotifers [6] were 30.6% and 40.6%, respectively.
Consider `CC(C)(C)/[N+]([O-])=C/c1ccccc1`, for which the inhibition at 10 µM in [1] was 20.6%; in [5] it was 24.2%; in [8] it was 25%. The figures for the inhibition in the data set listed under Rattus norvegicus [2], in the data set listed under Rattus norvegicus [4] and in the data set listed under Rattus norvegicus [7] were 35%, 44.3% and 27.6%, respectively. In addition, the Activity was 18.7% with Rotifers [3] and 25.6% with Rotifers [6].
